Results on one compound are retold here after ChEMBL document CHEMBL3352115, “Discovery of APD334: Design of a Clinical Stage Functional Antagonist of the Sphingosine-1-phosphate-1 Receptor” (ACS Med Chem Lett, 2014).

Active and inactive are the calls of the source. No cut-off for these calls is given here.

The test system of data set [1] is Canis familiaris. The data set is described as follows: Reduction in peripheral lymphocyte count in orally dosed dog measured after 24 hrs. The format is ADME, organism-based. The settings on record: Canis lupus familiaris.
Data set [2] addresses Sphingosine 1-phosphate receptor 2 (Homo sapiens, UniProt O95136). The data set is described as follows: Agonist activity at human S1P2 receptor by beta-arrestin recruitment assay.
Data set [3] can be described thus: Systemic clearance in dog at 1 mg/kg, iv. Also noted: dose 1 mg/kg, route intravenous. Format: ADME, organism-based, Canis lupus familiaris. The note with it: in vivo.
Data set [4] in a line: Protein binding in human plasma. The format is ADME, cell-free. The settings on record: read-out: PPB (converted).
Another data set relates to Rhesus monkey. The data set is described as follows: Systemic clearance in monkey at 1 mg/kg, iv relative to liver blood flow. The format is ADME, organism-based, Macaca mulatta. Also noted: dose 1 mg/kg, route intravenous. The settings on record: in vivo.
Data set [5] can be described thus: Drug level in Sprague-Dawley rat plasma at 14.5 ug/hr/kg dosed as constant infusion measured after 48 hrs. Format: ADME, organism-based. The note with it: iv. Put shortly:
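Male Sprague–Dawley rats given constant infusion at 14.5 μg/h/kg for 48 h; brain and plasma concentrations measured at 48 h.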

In the next data set the test system is Mus musculus. In words: Reduction in lymphocyte infiltration in C57Bl/6 mouse experimental autoimmune encephalomyelitis model of multiple sclerosis at 3 mg/kg dosed once daily beginning on day 18 and continued to day 37 by immunofluorescent staining method. The format is functional, organism-based. Also noted: dose 3 mg/kg. Put shortly:
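Therapeutic EAE in female C57Bl/6 mice, dosing from day 18; spinal cord and brain collected day 37; cerebellum sections immunostained for CD45 and CD3 with DAPI counterstain; inflammatory foci and infiltrating lymphocytes assessed.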

For data set [6], the system named is Canis familiaris. In words: Effect on body temperature in telemeterized dog up to 40 mg/kg. The format is ADME, organism-based, Canis lupus familiaris. Also noted: dose 40 mg/kg. The note with it: in vivo. A digest of the protocol:
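Telemeterized dogs dosed at levels up to 40 mg/kg; pulse pressure, heart rate, body temperature and ECG parameters monitored.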

A short description of data set [7]: Cmax in rat at 1 mg/kg, iv or 1 mg/kg, po. The format is ADME, organism-based. The settings on record: in vivo.
Data set [8] is described as follows: Volume of distribution at steady state in dog at 1 mg/kg, iv. The settings on record: in vivo, read-out: Vdss. Further details: dose 1 mg/kg, route intravenous. The format is ADME, organism-based, Canis lupus familiaris.
In another data set the test system is Rattus norvegicus. In words: Induction of body weight regain in Lewis rat collagen-induced arthritis model at 3 mg/kg, po qd measured on day 17 (reference value: 160.3 +/- 2.3 g). The format is functional.
Data set [9] in a line: Volume of distribution at steady state in monkey at 1 mg/kg, iv. The note with it: rhesus monkey, in vivo, read-out: Vdss. Format: ADME, organism-based, Macaca mulatta. Also noted: dose 1 mg/kg, route intravenous.
Data set [10] can be described thus: Tmax in mouse at 1 mg/kg, iv or 1 mg/kg, po. Format: ADME, organism-based. The note with it: in vivo.

Sequence of Sphingosine 1-phosphate receptor 2 (O95136 whole entry): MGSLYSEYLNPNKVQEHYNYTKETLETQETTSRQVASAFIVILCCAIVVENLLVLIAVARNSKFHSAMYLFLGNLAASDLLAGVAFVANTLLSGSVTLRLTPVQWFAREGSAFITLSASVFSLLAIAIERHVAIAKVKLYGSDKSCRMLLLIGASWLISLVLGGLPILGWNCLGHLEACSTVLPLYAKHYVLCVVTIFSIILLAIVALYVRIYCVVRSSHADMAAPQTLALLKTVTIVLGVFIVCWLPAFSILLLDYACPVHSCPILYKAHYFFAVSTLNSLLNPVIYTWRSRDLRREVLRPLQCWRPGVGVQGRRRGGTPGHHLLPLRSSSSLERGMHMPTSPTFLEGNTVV

Broadly, the IC50 is the concentration at which inhibition is half-maximal. By EC50 is commonly meant the concentration at which the effect is half-maximal. One may read the clearance as the volume of plasma or blood freed of the substance per unit of time. As a reminder, the Cmax is the highest concentration seen after dosing. Broadly, the Tmax is the time from dosing to the highest level. Turning to `O=C(O)C[C@H]1CCc2c1[nH]c1ccc(OCc3ccc(C4CCCC4)c(C(F)(F)F)c3)cc21` [ETRASIMOD], the half-maximal inhibitory concentration (IC50) in the data set on Canis familiaris [1] worked out at 58 nM. In addition, the EC50 in data set [2] was over 10000 nM. In addition, the clearance in data set [3] was 0.23 mL/min/kg. In addition, the fraction unbound in [4] was 0.022. Further, the CL in the data set with Rhesus monkey stood at 2.23%. Further, the concentration at 48 h in [5] came to 110 nM. Also, in the data set on Mus musculus, the result was Active. Besides, the results for the Activity result in the data set with Canis familiaris [6] and in the data set on Rattus norvegicus were “Non-toxic” and 182.3 g, respectively. Further, the Cmax in data set [7] was 218 ng/mL. Besides, the Vd is 0.609 L/kg in [8] and 0.411 L/kg in data set [9]. The Tmax in data set [10] is 8 h.
